# Only some compounds are listed: those with a hit (about 2.3% of all), similar ones and a draw of the others.
# TRPC6 act = mouse TRPC6 channel activators, primary screen, cell-based, HEK293, membrane potential dye; 310,000 tested, 0.13% active; HEK293-TRPC6 membrane potential dye fluorescence; hits give high values; B-score at 10 µM; Short transient receptor potential channel 6 (Mus musculus), Q61143;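 active = B-score of the integrated fluorescence ratio above library mean plus 3 SD, and starting fluorescence ratio within library mean plus 5 SD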;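 note: higher score means more depolarization so channel activation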
# Target sequence (Q61143 whole entry, looked up): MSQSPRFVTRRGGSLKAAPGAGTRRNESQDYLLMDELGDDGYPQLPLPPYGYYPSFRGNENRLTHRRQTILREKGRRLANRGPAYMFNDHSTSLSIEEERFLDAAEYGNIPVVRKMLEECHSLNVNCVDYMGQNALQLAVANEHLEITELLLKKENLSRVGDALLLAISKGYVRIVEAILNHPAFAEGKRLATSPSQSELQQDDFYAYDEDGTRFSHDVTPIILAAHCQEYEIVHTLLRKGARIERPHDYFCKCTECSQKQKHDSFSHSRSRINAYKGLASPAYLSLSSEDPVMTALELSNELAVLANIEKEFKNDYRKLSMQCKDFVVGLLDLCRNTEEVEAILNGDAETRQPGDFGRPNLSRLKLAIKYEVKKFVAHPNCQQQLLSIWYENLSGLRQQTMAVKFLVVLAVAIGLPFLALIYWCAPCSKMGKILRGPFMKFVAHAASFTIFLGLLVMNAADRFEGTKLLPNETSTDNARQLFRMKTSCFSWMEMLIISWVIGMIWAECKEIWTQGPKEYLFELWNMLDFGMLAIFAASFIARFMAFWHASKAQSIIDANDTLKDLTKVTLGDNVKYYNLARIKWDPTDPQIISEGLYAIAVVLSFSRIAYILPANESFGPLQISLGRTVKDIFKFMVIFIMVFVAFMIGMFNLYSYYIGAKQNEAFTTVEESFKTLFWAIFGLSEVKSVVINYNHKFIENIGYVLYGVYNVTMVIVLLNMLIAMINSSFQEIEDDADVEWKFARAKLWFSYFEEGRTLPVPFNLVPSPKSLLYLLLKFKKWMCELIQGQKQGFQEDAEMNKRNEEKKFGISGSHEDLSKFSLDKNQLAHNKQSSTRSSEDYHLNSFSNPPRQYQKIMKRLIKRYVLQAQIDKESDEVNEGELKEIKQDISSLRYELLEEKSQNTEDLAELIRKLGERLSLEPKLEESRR
# TRPC6 inhibitor = mouse TRPC6 channel inhibitors, primary screen, cell-based, HEK293, membrane potential dye; ACh-evoked depolarization; hits give low values; B-score at 10 µM; 310,000 tested, 1.1% active; AID 2553, 2010;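 active = B-score under library mean minus 3 SD, initial fluorescence not abnormally high, positive integrated signal ratio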;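 note: B-score derived from integrated fluorescence ratio over the kinetic read; more negative B-score means stronger inhibition of depolarization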
# TRPC4 block = inhibitors of mouse TRPC4 channel, primary screen, Fluo4 calcium, HEK293 TRPC4beta/mu-opioid cells; AID 2247, 2010; 300,000 tested, 0.39% active; DAMGO-evoked Fluo4 calcium flux; hits give low values; B-score at 10 µM; Short transient receptor potential channel 4 (Mus musculus), Q9QUQ5;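 active = B-score over 3 SD under the library average, no early fluorescence shift, positive overall ratio signal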
#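 Material: HEK293 cells with stable TRPC4beta plus mu-opioid receptor expression; probe or stimulus: DAMGO in two steps, submaximal then maximal; technique: Fluo4 calcium fluorescence by kinetic imaging, 5 s 1 Hz baseline; measure: integrated fluorescence ratio relative to baseline, converted to per-well B score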
# TRPC4 PAM = positive allosteric modulators of TRPC4, primary screen, cell-based, mouse TRPC4beta, HEK293 mu-opioid, Fluo-4 calcium; DAMGO EC20, Fluo-4 Ca2+ flux; hits give high values; B-score at 10 µM; 310,000 tested, 0.42% active; AID 2227, 2009;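 active = B-score of calcium response area above 5 SD of library B-scores, with initial fluorescence ratio within 5 SD of library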;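 note: B-score of integrated fluorescence ratio over time as area under calcium response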
# TRPC4 agonist = activators of mouse TRPC4 channel, primary screen, Fluo4 calcium, HEK293 TRPC4beta/mu-opioid cells; Fluo4 calcium fluorescence; hits give high values; B-score at 10 µM; AID 2237, 2010; Short transient receptor potential channel 4 (Mus musculus), Q9QUQ5; 310,000 tested, 0.49% active;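 active = B-score above 5 SD of library B-scores, and initial fluorescence ratio not above library mean plus 5 SD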;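 note: positive B-score marks a calcium rise read as TRPC4 activation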
#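 Incubation: 45 min room-temperature Fluo4 loading, 110 s read / System: HEK293 cells stably co-expressing mouse TRPC4beta and mu-opioid receptor / Signal: Fluo4 fluorescence, kinetic / Control set: buffer (low) and maximal DAMGO (high) / Measure: integrated baseline-normalised fluorescence ratio, converted to per-well B score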
# TRPC4 spec 2 = second check of whether TRPC6 inhibitors also affect mouse TRPC4 | HEK293 TRPC4/MOR, membrane potential dye fluorescence; channel activated by saturating DAMGO dose | 920 tested, 42% active | shares compounds with TRPC6 inhibitor | inhibition, % at 10 µM;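 active = compounds whose fluorescence signal differed from control wells by over 3 SD, either direction, in both duplicate plates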
# TRPC4 spec = mouse TRPC4 modulation by TRPC6 hits, confirmation, selectivity assay for TRPC6 inhibitor project, cell-based, HEK293 TRPC4/mu-opioid, membrane potential dye; activity change, negative = inhibition, % at 10 µM; membrane potential fluorescence; 920 tested, 61% active; shares compounds with TRPC6 inhibitor;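 active = rise or fall in signal beyond 3 SD of buffer-only wells in both replicate plates, either sign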;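 note: integrated kinetic ratio of fluorescence range over baseline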
# HEK293 MPD ctr 2-1 = nonspecific membrane potential effects, parental HEK293, confirmation, counter-screen for TRPC6 inhibitor project, cell-based, second counter screen. 920 tested, 31% active. parental HEK293 membrane potential dye fluorescence; maximal acetylcholine challenge after compound addition. signal change vs control, % at 10 µM. shares compounds with TRPC6 inhibitor. AID 2779, 2010;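 active = membrane potential signal moving either way by over 3 SD of the maximum-effect control, in both duplicate plates, meaning non-specific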
# HEK293 MPD ctr-1 = membrane potential modulation in parental HEK293, confirmation, counter-screen for TRPC6 inhibitor project, cell-based; shares compounds with TRPC6 inhibitor; parental HEK293 membrane potential dye fluorescence; membrane potential signal change, % at 10 µM; 920 tested, 60% active; AID 2780, 2010;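 active = membrane potential signal shifting up or down by more than 3 SD of buffer-only wells, on both duplicate plates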
# HEK293 MPD ctr-2 = parental HEK293 membrane potential modulation, confirmation, counter-screen for TRPC6 modulator project, cell-based; shares compounds with TRPC6 inhibitor; membrane potential signal change, % at 10 µM; membrane potential dye fluorescence; 2,400 tested, 51% active;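 active = membrane potential signal moves up or down beyond 5 SD from buffer-only wells, on both duplicate plates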
# HEK293 MPD ctr 2-2 = second check of TRPC6 modulator effects in parental HEK293 cells; membrane potential dye fluorescence; after compound, maximal acetylcholine stimulation; inhibition, % at 10 µM; 2,400 tested, 14% active; shares compounds with TRPC6 inhibitor;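 active = membrane potential signal drops by more than 5 SD from the mean control signal, in both duplicate plates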;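 note: plate controls were acetylcholine ECmax control wells for no effect and buffer only wells for full effect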
# TRPC4 ctr mod = TRPC4 modulation by TRPC6 hit compounds, confirmation, selectivity assay for TRPC6 modulator project, cell-based, HEK293 TRPC4/mu-opioid, membrane potential dye, mouse. 2,400 tested, 69% active. AID 488927, 2010. membrane potential fluorescence. percent change from control (negative = decrease, positive = increase), % at 10 µM. shares compounds with TRPC6 inhibitor;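 active = membrane potential signal moved up or down beyond 5 SD of buffer control wells, in both duplicate plates, actives on both sides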;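 note: plate controls were assay buffer wells for no effect and DAMGO maximal-effect wells for full effect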
# TRPC4/MOR inh 2 = second selectivity test of TRPC6 modulators against mouse TRPC4 | HEK293 TRPC4/mu-opioid, membrane potential dye fluorescence; stimulated with maximal-effect DAMGO | 2,400 tested, 55% active | inhibition, % at 10 µM | shares compounds with TRPC6 inhibitor | AID 488928;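 active = drop in membrane potential signal beyond 5 SD of the control wells in both duplicate plates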;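 note: TRPC4 counter screen for TRPC6 hits run under conditions tuned for TRPC6 not TRPC4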
# TRPC6 block conf = mouse TRPC6 channel inhibitors, confirmation, HEK293 cells, membrane potential dye, duplicate; shares compounds with TRPC6 inhibitor; ACh-evoked depolarization; inhibition, % at 10 µM; 3,300 tested, 43% active; AID 488960, 2010;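 active = fluorescence ratio falls more than 5 SD below the full-stimulation control mean, in both duplicate runs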;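 note: integrated fluorescence ratio of peak minus minimum over baseline after agonist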
# TRPC6 act confirm = mouse TRPC6 channel activators, confirmation, HEK293 cells, membrane potential dye, duplicate | shares compounds with TRPC6 inhibitor | HEK293-TRPC6 membrane potential dye fluorescence, FDSS | activation, % at 10 µM | 2,800 tested, 11% active | AID 488961, 2010;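 active = ratio signal rise beyond 5 SD above unstimulated control wells' mean, seen in both duplicate runs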;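 note: plate controls were buffer EC0 wells for no effect and acetylcholine ECmax response for full effect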
# * = called active by the depositor; i = inactive; nt = no result given; + = active, no number.
SMILES,TRPC6 act,TRPC6 inhibitor,TRPC4 block,TRPC4 PAM,TRPC4 agonist,TRPC6 block conf,others
O=C1C2CCCC1C(N1CCCCC1)CC2 (centres undefined),i,i,i,i,i,nt,
CCc1ccc(CN2CCCC(C(=O)c3sccc3C)C2)o1 (centres undefined),i,i,-8*,i,i,nt,
Clc1ccc2c(c1)C(c1ccccc1Cl)=NCc1nnc(N3CCN(CCSc4ccccc4)CC3)n1-2,i,i,i,i,i,nt,
CCN(CC)C(=O)c1ccc(NC(=O)Nc2ccccc2F)cc1,i,i,i,i,i,nt,
CC(C)(C)C(=O)OC[N+](C)(C)CCOC(=O)C(O)(c1ccccc1)C1CCCC1 (centres undefined),i,-5.6*,i,i,i,86%*,HEK293 MPD ctr-2=i;HEK293 MPD ctr 2-2=83%*;TRPC4 ctr mod=i;TRPC4/MOR inh 2=i;TRPC6 act confirm=i
CCN(CC)CCCOC(=O)C(OC(C)C)(c1ccccc1)c1ccccc1,i,-9.1*,i,i,i,57%*,TRPC4 spec 2=66%*;TRPC4 spec=39%*;HEK293 MPD ctr 2-1=i;HEK293 MPD ctr-1=22%*
COc1ccc(-n2c(-c3ccccc3Br)nc3ccccc3c2=O)cc1,i,i,i,i,i,nt,
COc1ccc(-c2cc(-c3ccccc3)[n+](C)c(-c3ccccc3)c2)cc1,i,-5.6*,i,i,i,i,HEK293 MPD ctr-2=i;HEK293 MPD ctr 2-2=i;TRPC4 ctr mod=i;TRPC4/MOR inh 2=i;TRPC6 act confirm=i
COC(=O)c1c(C)[nH]c(C(=O)C(C)[N+]23CCN(CC2)CC3)c1C (centres undefined),i,i,i,i,i,nt,
Nc1ncn[nH]1,i,i,i,i,i,nt,
CCc1ccc(-c2nn(Cc3ccccc3)cc2C=O)cc1,i,i,i,i,i,nt,
Cc1ccc(C[n+]2c(-c3ccc(C)cc3)cc(-c3ccc(C)cc3)cc2-c2ccc(C)cc2)cc1,i,-7*,i,i,160*,81%*,TRPC4 spec 2=56%*;TRPC4 spec=-16%*;HEK293 MPD ctr 2-1=i;HEK293 MPD ctr-1=-196%*;TRPC6 act confirm=i
O=c1oc2ccccc2c(O)c1[C@H]1c2ccc(O)cc2Oc2c1c(=O)oc1ccccc21,i,i,i,i,i,nt,
Fc1ccc(C2NCCc3[nH]cnc32)cc1 (centres undefined),i,i,i,i,60*,nt,
O=C(/C=C/c1c[nH]c2ccccc12)c1c(O)n(CCc2ccccc2)c(=O)[nH]c1=O,144*,i,i,i,i,i,HEK293 MPD ctr-2=+;HEK293 MPD ctr 2-2=i;TRPC4 ctr mod=392%*;TRPC4/MOR inh 2=i;TRPC6 act confirm=390%*
CN1C(=O)/C(=C/c2ccc(N3CCCCCC3)o2)C(=O)NC1=S,19*,i,i,i,i,i,HEK293 MPD ctr-2=472%*;HEK293 MPD ctr 2-2=i;TRPC4 ctr mod=50%*;TRPC4/MOR inh 2=i;TRPC6 act confirm=93%*
C=CCn1c(O)c(C(CC)=Nc2ccc(N(C)C)cc2)c(=O)[nH]c1=O,i,i,i,i,i,nt,
Cc1cc(C)cc(NC2=NCCCS2)c1,i,i,i,i,i,nt,
Cc1cc(O)c2c(c1)OC(C)(C)C1=C2CC(C)CC1 (centres undefined),i,i,i,i,i,nt,
O=[N+]([O-])c1ccc(N2CCCC2)c2ncccc12,i,i,i,i,i,nt,
CCC(CO)(C(=O)OC1CC2CCC(C1)N2C)c1ccccc1 (centres undefined),i,-7.6*,i,i,i,89%*,TRPC4 spec 2=i;TRPC4 spec=i;HEK293 MPD ctr 2-1=-46%*;HEK293 MPD ctr-1=i;TRPC6 act confirm=i
CC1CN(c2ccc([N+](=O)[O-])c(N3CCCCC3)c2)CCN1 (centres undefined),i,-5.3*,i,i,i,i,HEK293 MPD ctr-2=i;HEK293 MPD ctr 2-2=i;TRPC4 ctr mod=-10%*;TRPC4/MOR inh 2=i;TRPC6 act confirm=i
O=[N+]([O-])c1ccc(C[n+]2c(-c3ccccc3)cc(-c3ccccc3)cc2-c2ccccc2)cc1,i,i,i,i,i,nt,
CCOC(=O)c1cncn1[C@H](C)c1ccccc1,i,i,i,i,i,nt,
CCCCn1c(O)c(C(=O)/C=C/c2c[nH]c3ccccc23)c(=O)[nH]c1=O,247*,i,i,i,i,i,HEK293 MPD ctr-2=941%*;HEK293 MPD ctr 2-2=i;TRPC4 ctr mod=586%*;TRPC4/MOR inh 2=i;TRPC6 act confirm=212%*
CCc1nc2ccccc2c(=O)n1-c1ccccc1[N+](=O)[O-],i,i,i,i,i,nt,

# Compound activity from PubChem.
